Data taken from ChEMBL document CHEMBL1121696, “Antimicrobial 3-methyleneflavanones” (1981).
≈ marks a conversion by molar mass, not a printed value. Blank lines part the entries; values can stand above or below the molecule they belong to.

Key:
Trichophyton benhamiae [1] = assay: Compound was tested for the antimicrobial activity against Trichophyton mentagrophytes (ATCC 4807); Range is 12.5-25; assay type: functional, Arthroderma benhamiae
Procedure, shortened: (§1)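 Spores came from Eugon agar slants grown 1 week at 32 °C, suspended at 10⁶/mL in Eugon broth or saline, and applied by Steers replicator. The lowest inhibitory concentration was read after 48-72 h at 32 °C.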

Aspergillus niger = assay: Antimicrobial activity against Aspergillus niger (ATCC 16404); assay type: functional; procedure, shortened: as §1
Enterococcus faecalis [2] = assay: Antimicrobial activity against Streptococcus faecalis (ATCC 10541); assay type: functional
Procedure, shortened: (§2)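 Agar dilution MIC. Stocks and twofold serial dilutions in DMF or 50% aqueous DMF were mixed 1:100 into molten Eugon agar, giving final 100, 50, 25, 12.5, 6.2, 3.1 mcg/mL (further dilutions sometimes) and ≤1% DMF. Inocula came from 24 h Eugon agar slants at 32 °C, suspended at 10⁶ cells/mL and applied with a Steers replicator. MIC (lowest concentration inhibiting growth) was read after 24 h at 32 °C.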

Candida albicans [3] = assay: Compound was tested for the antimicrobial activity against Candida albicans (ATCC 10231, NRRL Y-477); Range is 50-100; assay type: functional; procedure, shortened: as §2
Staphylococcus aureus [4] = assay: Antimicrobial activity against Staphylococcus aureus (ATCC 6538, NRRL B2747); assay type: functional; procedure, shortened: as §2
Trichophyton benhamiae [5] = assay: Compound was tested for the antimicrobial activity against Trichophyton mentagrophytes (ATCC 4807); Range is 25-50; assay type: functional, Arthroderma benhamiae; procedure, shortened: as §1
Trichophyton benhamiae [6] = assay: Compound was tested for the antimicrobial activity against Trichophyton mentagrophytes (ATCC 4807); Range is 6.2-12.5; assay type: functional, Arthroderma benhamiae; procedure, shortened: as §1
Candida albicans [7] = assay: Compound was tested for the antimicrobial activity against Candida albicans (ATCC 10231, NRRL Y-477); Range is 50 to >100; assay type: functional; procedure, shortened: as §2
Staphylococcus aureus [8] = assay: Antimicrobial activity against Staphylococcus aureus (ATCC 6538, NRRL B2747); Range is <3.1-6.2; assay type: functional; procedure, shortened: as §2
Trichophyton benhamiae [9] = assay: Antimicrobial activity against Trichophyton mentagrophytes (ATCC 4807); assay type: functional, Arthroderma benhamiae; procedure, shortened: as §1
Candida albicans [10] = assay: Antimicrobial activity against Candida albicans (ATCC 10231, NRRL Y-477); assay type: functional; procedure, shortened: as §2
Candida albicans [11] = assay: Compound was tested for the antimicrobial activity against Candida albicans (ATCC 10231, NRRL Y-477); Range is 25-50; assay type: functional; procedure, shortened: as §2
Trichophyton benhamiae [12] = assay: Compound was tested for the antimicrobial activity against Trichophyton mentagrophytes (ATCC 4807); Range is 6.2-25; assay type: functional, Arthroderma benhamiae; procedure, shortened: as §1
Trichophyton benhamiae [13] = assay: Compound was tested for the antimicrobial activity against Trichophyton mentagrophytes (ATCC 4807); Range is <3.1-25; assay type: functional, Arthroderma benhamiae; procedure, shortened: as §1
Candida albicans [14] = assay: Compound was tested for the antimicrobial activity against Candida albicans (ATCC 10231, NRRL Y-477); Range is 25 to >100; assay type: functional; procedure, shortened: as §2
Trichophyton benhamiae [15] = assay: Compound was tested for the antimicrobial activity against Trichophyton mentagrophytes (ATCC 4807); Range is <3.1-12.5; assay type: functional, Arthroderma benhamiae; procedure, shortened: as §1
Enterococcus faecalis [16] = assay: Compound was tested for its antimicrobial activity against Streptococcus faecalis (ATCC 10541); assay type: functional; procedure, shortened: as §2
Staphylococcus aureus [17] = assay: Compound was tested for its antimicrobial activity against Staphylococcus aureus (9-267); assay type: functional; procedure, shortened: as §2
Staphylococcus aureus [18] = assay: Compound was tested for its antimicrobial activity against Staphylococcus aureus (NRRL B2747); assay type: functional; procedure, shortened: as §2
Enterococcus = assay: Compound was tested for its antimicrobial activity against Enterococcus (9-25)
Cutibacterium acnes = assay: Compound was tested for its antimicrobial activity against Propionibacterium acnes (ATCC 6919); assay type: functional
Procedure, shortened: (§3)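 Anaerobic bacteria were grown 72 h at 32 °C in fluid thioglycollate medium and used undiluted to inoculate, by Steers replicator, Eugon agar containing serial twofold compound dilutions made in DMF or 50% aqueous DMF (final 100 to 3.1 mcg/mL, ≤1% DMF). MIC was read after 72 h of anaerobic incubation (Gas-Pak jar) at 37 °C.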

[19] = system: Clostridium acetobutylicum; assay: Compound was tested for its antimicrobial activity against Clostridium acetobutylicum (ATCC 824); assay type: functional; procedure, shortened: as §3
Staphylococcus aureus [20] = assay: Compound was tested for its antimicrobial activity against Staphylococcus aureus (ATCC 6538); assay type: functional; procedure, shortened: as §2
Staphylococcus aureus [21] = assay: Compound was tested for its antimicrobial activity against Staphylococcus aureus (9-195); assay type: functional; procedure, shortened: as §2
Bacillus subtilis = assay: Compound was tested for its antimicrobial activity against Bacillus subtilis (ATCC 6633); assay type: functional; procedure, shortened: as §2
[22] = system: Staphylococcus epidermidis; assay: Compound was tested for its antimicrobial activity against Staphylococcus epidermidis (ATCC 12228); assay type: functional; procedure, shortened: as §2
[23] = Compound was tested for its antimicrobial activity against Sarcina subflava (ATCC 7468); assay type: functional; procedure, shortened: as §2
Staphylococcus aureus [24] = assay: Compound was tested for its antimicrobial activity against Staphylococcus aureus (ATCC 151); assay type: functional; procedure, shortened: as §2
Enterococcus faecalis [25] = assay: Compound was tested for the antimicrobial activity against Streptococcus faecalis (ATCC 10541); Range is 25-50; assay type: functional; procedure, shortened: as §2

SMILES: C=C1C(=O)c2ccccc2OC1(C)C
- MIC (Enterococcus faecalis [2]): > 100 mg/L
- MIC (Candida albicans [3]): 50 mg/L (≈ 266 µM)
- MIC (Staphylococcus aureus [4]): > 100 mg/L
- MIC (Aspergillus niger): > 100 mg/L
- MIC (Trichophyton benhamiae [5]): 25 mg/L (≈ 133 µM)

SMILES: CN(C)/C=C1\C(=O)c2ccccc2OC1c1ccccc1 (stereo not given)
- MIC (Enterococcus faecalis [2]): > 100 mg/L
- MIC (Trichophyton benhamiae [9]): 100 mg/L (≈ 358 µM)
- MIC (Staphylococcus aureus [4]): > 100 mg/L
- MIC (Aspergillus niger): > 100 mg/L
- MIC (Candida albicans [10]): > 100 mg/L

SMILES: C=C1COc2ccccc2C1=O
- MIC (Enterococcus faecalis [2]): 100 mg/L (≈ 624 µM)
- MIC (Trichophyton benhamiae [6]): 6.2 mg/L (≈ 38.7 µM)
- MIC (Candida albicans [11]): 25 mg/L (≈ 156 µM)
- MIC (Staphylococcus aureus [4]): 50 mg/L (≈ 312 µM)
- MIC (Aspergillus niger): 100 mg/L (≈ 624 µM)

SMILES: CN(C)CC1(C)C(=O)c2ccccc2OC1c1ccccc1 (stereo not given)
- MIC (Enterococcus faecalis [2]): > 50 mg/L
- MIC (Trichophyton benhamiae [9]): > 50 mg/L
- MIC (Staphylococcus aureus [4]): > 50 mg/L
- MIC (Aspergillus niger): > 50 mg/L
- MIC (Candida albicans [10]): > 50 mg/L

SMILES: C=C1C(=O)c2ccccc2OC1(c1ccccc1)c1cccs1 (stereo not given)
- MIC (Trichophyton benhamiae [12]): 6.2 mg/L (≈ 19.5 µM)

SMILES: C=C1C(=O)c2cc(C)ccc2OC1c1ccccc1 (stereo not given)
- MIC (Trichophyton benhamiae [9]): 6.2 mg/L (≈ 24.8 µM)

SMILES: Oc1c(I)cc(Cl)c2cccnc12 [CLIOQUINOL]
- MIC (Enterococcus faecalis [16]): 12.5 mg/L (≈ 40.9 µM)
- MIC (Staphylococcus aureus [17]): 12.5 mg/L (≈ 40.9 µM)
- MIC (Staphylococcus aureus [18]): 12.5 mg/L (≈ 40.9 µM)
- MIC (Enterococcus): 25 mg/L (≈ 81.8 µM)
- MIC (Cutibacterium acnes): 25 mg/L (≈ 81.8 µM)
- MIC [19]: < 6.2 mg/L
- MIC (Staphylococcus aureus [20]): 12.5 mg/L (≈ 40.9 µM)
- MIC (Staphylococcus aureus [21]): 12.5 mg/L (≈ 40.9 µM)
- MIC (Bacillus subtilis): 6.2 mg/L (≈ 20.3 µM)
- MIC [22]: 12.5 mg/L (≈ 40.9 µM)
- MIC [23]: 3.1 mg/L (≈ 10.1 µM)
- MIC (Staphylococcus aureus [24]): 3.1 mg/L (≈ 10.1 µM)

Second part, the molecule after the results:

- MIC (Trichophyton benhamiae [1]): 12.5 mg/L (≈ 44.7 µM)
- MIC (Aspergillus niger): 100 mg/L (≈ 358 µM)
SMILES: C=C1C(=O)c2ccccc2OC1c1ccc(N(C)C)cc1 (stereo not given)

- MIC (Enterococcus faecalis [2]): 50 mg/L (≈ 175 µM)
- MIC (Trichophyton benhamiae [6]): 6.2 mg/L (≈ 21.7 µM)
- MIC (Candida albicans [7]): > 50 mg/L
- MIC (Aspergillus niger): > 100 mg/L
- MIC (Staphylococcus aureus [8]): < 3.1 mg/L
SMILES: C=C1C(=O)c2ccccc2OC1c1cccc2ccccc12 (stereo not given)

- MIC (Trichophyton benhamiae [12]): 6.2 mg/L (≈ 23.7 µM)
SMILES: C=C1C(=O)c2ccccc2OC1c1ccc(C#N)cc1 (stereo not given)

- MIC (Trichophyton benhamiae [13]): < 3.1 mg/L
- MIC (Staphylococcus aureus [4]): < 3.1 mg/L
SMILES: C=C1C(=O)c2ccccc2OC1c1ccc(Cl)cc1 (stereo not given)

- MIC (Trichophyton benhamiae [12]): 6.2 mg/L (≈ 21.7 µM)
- MIC (Enterococcus faecalis [2]): 50 mg/L (≈ 175 µM)
- MIC (Candida albicans [14]): > 25 mg/L
- MIC (Aspergillus niger): > 100 mg/L
- MIC (Staphylococcus aureus [8]): < 3.1 mg/L
SMILES: C=C1C(=O)c2ccccc2OC1c1ccc2ccccc2c1 (stereo not given)

- MIC (Trichophyton benhamiae [15]): < 3.1 mg/L
- MIC (Staphylococcus aureus [8]): < 3.1 mg/L
SMILES: C=C1C(=O)c2ccccc2OC1c1cccc(Cl)c1 (stereo not given)

- MIC (Candida albicans [7]): > 50 mg/L
- MIC (Enterococcus faecalis [25]): 25 mg/L (≈ 85.5 µM)
- MIC (Trichophyton benhamiae [1]): 12.5 mg/L (≈ 42.8 µM)
- MIC (Staphylococcus aureus [8]): < 3.1 mg/L
SMILES: C=C1C(=O)c2ccccc2OC1c1ccc(C(C)(C)C)cc1 (stereo not given)
